From ChEMBL document CHEMBL3596131, “Discovery of a novel trans-1,4-dioxycyclohexane GPR119 agonist series” (Bioorg Med Chem Lett, 2015)
pIC50: −log10 of the molar value. Calls of active or inactive are those of the source. No cut-off for these calls is given here.

Key:
Cytochrome P450 2D6 = Cytochrome P450 2D6 (Homo sapiens, UniProt P10635); assay: Inhibition of CYP2D6 in human liver microsomes; assay type: ADME
[1] = Clearance in Sprague-Dawley rat at 2 mg/kg, iv and po; assay type: ADME, organism-based; details: in vivo
Summary of the method: (§1)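 Male Sprague-Dawley rats; 2 mg/kg IV and 2 mg/kg PO in 20% hp-β-CD; clearance, Vss, terminal t1/2, Cmax, AUClast and oral bioavailability derived.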

[2] = biological target: T1, Glucose-dependent insulinotropic receptor (Homo sapiens) (UniProt Q8TDV5); assay: Agonist activity at human GPR119 by HTRF cAMP assay relative to AR231453; assay type: functional
T1 sequence (whole entry): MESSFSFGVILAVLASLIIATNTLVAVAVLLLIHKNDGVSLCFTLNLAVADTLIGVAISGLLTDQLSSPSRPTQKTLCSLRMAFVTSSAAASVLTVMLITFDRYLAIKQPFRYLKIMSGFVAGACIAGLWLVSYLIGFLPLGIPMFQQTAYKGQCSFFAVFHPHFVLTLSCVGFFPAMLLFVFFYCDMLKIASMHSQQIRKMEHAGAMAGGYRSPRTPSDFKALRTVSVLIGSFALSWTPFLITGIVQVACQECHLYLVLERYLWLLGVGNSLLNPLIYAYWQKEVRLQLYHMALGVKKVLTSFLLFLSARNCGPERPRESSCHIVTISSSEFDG

[3] = Half life in human hepatocytes; assay type: ADME, cell-based, Hepatocyte
[4] = Drug uptake in Sprague-Dawley rat brain at 2 mg/kg, po measured at 2 hrs; assay type: ADME, organism-based; details: read-out: Drug uptake
Summary of the method: (§2)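 Abbreviated CNS study in male SD rats given 2 mg/kg orally in 20% hp-β-CD; brain (ng/g) and plasma (ng/mL) levels sampled at 2 h post-dose, brain/plasma ratio calculated.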

Rattus norvegicus [5] = assay: Antidiabetic activity in Zucker diabetic fatty rat assessed as fed glucose lowering effect at 1 to 10 mg/kg, qd administered over 4 weeks measured after 2 weeks of treatment; assay type: functional, organism-based
Summary of the method: (§3)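 Chronic study in ZDF rats: once-daily dosing at 1, 3 or 10 mg/kg for 4 weeks, vehicle 0.5% methylcellulose; fed glucose and body weight tracked at dosing times, HbA1c measured on day 28 relative to vehicle.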

[6] = Half life in human liver microsomes; assay type: ADME
Rattus norvegicus [7] = assay: Antidiabetic activity in Zucker diabetic fatty rat assessed as suppression of plasma glucose AUC at 10 mg/kg administered 60 mins prior to glucose challenge by OGTT relative to vehicle-treated control; assay type: functional
Rattus norvegicus [8] = assay: Antidiabetic activity in Zucker diabetic fatty rat assessed as suppression of plasma glucose AUC at 3 mg/kg administered 60 mins prior to glucose challenge by OGTT relative to vehicle-treated control; assay type: functional
[9] = biological target: T2, Glucose-dependent insulinotropic receptor (Mus musculus) (UniProt Q7TQP3); assay: Agonist activity at mouse GPR119 by HTRF cAMP assay relative to AR231453; assay type: functional
T2 sequence (whole entry): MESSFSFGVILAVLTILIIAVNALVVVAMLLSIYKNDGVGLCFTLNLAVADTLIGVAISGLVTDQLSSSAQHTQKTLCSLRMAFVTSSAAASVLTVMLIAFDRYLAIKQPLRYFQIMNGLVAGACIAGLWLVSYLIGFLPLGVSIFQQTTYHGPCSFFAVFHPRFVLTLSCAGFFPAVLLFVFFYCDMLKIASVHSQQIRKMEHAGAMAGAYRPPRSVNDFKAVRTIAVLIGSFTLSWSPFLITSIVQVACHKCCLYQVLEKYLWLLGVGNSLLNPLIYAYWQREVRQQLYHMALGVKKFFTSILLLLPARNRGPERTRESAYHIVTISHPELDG

[10] = biological target: T3, Glucose-dependent insulinotropic receptor (Rattus norvegicus) (UniProt Q7TQN8); assay: Agonist activity at rat GPR119 by HTRF cAMP assay relative to AR231453; assay type: functional
T3 sequence (whole entry): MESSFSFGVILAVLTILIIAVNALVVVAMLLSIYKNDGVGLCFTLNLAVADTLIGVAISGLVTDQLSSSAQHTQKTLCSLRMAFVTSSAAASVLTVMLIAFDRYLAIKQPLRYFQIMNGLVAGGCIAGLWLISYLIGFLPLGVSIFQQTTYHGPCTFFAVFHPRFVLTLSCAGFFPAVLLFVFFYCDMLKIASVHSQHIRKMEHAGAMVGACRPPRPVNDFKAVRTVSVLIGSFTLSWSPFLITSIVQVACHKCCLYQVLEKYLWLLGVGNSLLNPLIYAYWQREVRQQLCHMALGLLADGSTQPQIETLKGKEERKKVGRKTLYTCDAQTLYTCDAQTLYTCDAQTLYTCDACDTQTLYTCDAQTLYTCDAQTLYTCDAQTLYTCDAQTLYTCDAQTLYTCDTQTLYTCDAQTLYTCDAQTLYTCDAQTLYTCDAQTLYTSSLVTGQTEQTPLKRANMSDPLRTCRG

[11] = Plasma protein binding in mouse; assay type: ADME, organism-based; details: read-out: PPB (converted)
[12] = Plasma protein binding in rat; assay type: ADME, cell-free; details: read-out: PPB (converted)
[13] = Cmax in Sprague-Dawley rat at 2 mg/kg, iv and po; assay type: ADME, organism-based; details: in vivo; summary of the method: as §1
Rattus norvegicus [14] = assay: Antidiabetic activity in Zucker diabetic fatty rat assessed as suppression of plasma glucose AUC administered 60 mins prior to glucose challenge by OGTT; assay type: functional, organism-based
[15] = Ratio of drug level in brain to plasma in Sprague-Dawley rat at 2 mg/kg, po measured at 2 hrs; assay type: ADME, organism-based; details: read-out: BPR; summary of the method: as §2
Rattus norvegicus [16] = assay: Antidiabetic activity in Zucker diabetic fatty rat assessed as decrease in HbA1C level administered as qd over 4 weeks measured on day 28 post last dose; assay type: functional, organism-based; summary of the method: as §3
Cytochrome P450 3A4 = Cytochrome P450 3A4 (Homo sapiens, UniProt P08684); assay: Inhibition of CYP3A4 in human liver microsomes; assay type: ADME
Sequence of Cytochrome P450 3A4 (P08684 whole entry): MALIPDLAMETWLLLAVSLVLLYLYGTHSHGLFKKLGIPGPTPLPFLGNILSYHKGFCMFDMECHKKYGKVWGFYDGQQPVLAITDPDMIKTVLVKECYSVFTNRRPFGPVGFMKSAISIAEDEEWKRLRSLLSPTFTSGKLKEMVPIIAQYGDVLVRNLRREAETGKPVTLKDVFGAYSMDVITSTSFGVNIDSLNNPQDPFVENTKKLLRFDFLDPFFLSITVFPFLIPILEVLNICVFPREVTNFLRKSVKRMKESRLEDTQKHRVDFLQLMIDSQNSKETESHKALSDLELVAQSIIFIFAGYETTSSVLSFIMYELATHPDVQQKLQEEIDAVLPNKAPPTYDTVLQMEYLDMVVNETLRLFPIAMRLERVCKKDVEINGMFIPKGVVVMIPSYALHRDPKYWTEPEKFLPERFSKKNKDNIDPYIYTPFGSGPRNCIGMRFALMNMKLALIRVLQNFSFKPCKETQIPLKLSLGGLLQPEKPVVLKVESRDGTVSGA

Rattus norvegicus [17] = assay: Antidiabetic activity in Zucker diabetic fatty rat assessed as decrease in HbA1C level at 3 mg/kg, qd administered over 4 weeks measured on day 28 post last dose relative to vehicle-treated control; assay type: functional; design: scale not given: the % may be the effect or the level left; summary of the method: as §3
[18] = Oral bioavailability in Sprague-Dawley rat at 2 mg/kg; assay type: ADME, organism-based; details: in vivo; summary of the method: as §1
[19] = Time-dependent inhibition of CYP450 in human liver microsomes; assay type: ADME
[20] = biological target: Voltage-gated inwardly rectifying potassium channel KCNH2 (Homo sapiens, UniProt Q12809); assay: Inhibition of human ERG by patch clamp assay
Sequence of Voltage-gated inwardly rectifying potassium channel KCNH2 (Q12809 whole entry): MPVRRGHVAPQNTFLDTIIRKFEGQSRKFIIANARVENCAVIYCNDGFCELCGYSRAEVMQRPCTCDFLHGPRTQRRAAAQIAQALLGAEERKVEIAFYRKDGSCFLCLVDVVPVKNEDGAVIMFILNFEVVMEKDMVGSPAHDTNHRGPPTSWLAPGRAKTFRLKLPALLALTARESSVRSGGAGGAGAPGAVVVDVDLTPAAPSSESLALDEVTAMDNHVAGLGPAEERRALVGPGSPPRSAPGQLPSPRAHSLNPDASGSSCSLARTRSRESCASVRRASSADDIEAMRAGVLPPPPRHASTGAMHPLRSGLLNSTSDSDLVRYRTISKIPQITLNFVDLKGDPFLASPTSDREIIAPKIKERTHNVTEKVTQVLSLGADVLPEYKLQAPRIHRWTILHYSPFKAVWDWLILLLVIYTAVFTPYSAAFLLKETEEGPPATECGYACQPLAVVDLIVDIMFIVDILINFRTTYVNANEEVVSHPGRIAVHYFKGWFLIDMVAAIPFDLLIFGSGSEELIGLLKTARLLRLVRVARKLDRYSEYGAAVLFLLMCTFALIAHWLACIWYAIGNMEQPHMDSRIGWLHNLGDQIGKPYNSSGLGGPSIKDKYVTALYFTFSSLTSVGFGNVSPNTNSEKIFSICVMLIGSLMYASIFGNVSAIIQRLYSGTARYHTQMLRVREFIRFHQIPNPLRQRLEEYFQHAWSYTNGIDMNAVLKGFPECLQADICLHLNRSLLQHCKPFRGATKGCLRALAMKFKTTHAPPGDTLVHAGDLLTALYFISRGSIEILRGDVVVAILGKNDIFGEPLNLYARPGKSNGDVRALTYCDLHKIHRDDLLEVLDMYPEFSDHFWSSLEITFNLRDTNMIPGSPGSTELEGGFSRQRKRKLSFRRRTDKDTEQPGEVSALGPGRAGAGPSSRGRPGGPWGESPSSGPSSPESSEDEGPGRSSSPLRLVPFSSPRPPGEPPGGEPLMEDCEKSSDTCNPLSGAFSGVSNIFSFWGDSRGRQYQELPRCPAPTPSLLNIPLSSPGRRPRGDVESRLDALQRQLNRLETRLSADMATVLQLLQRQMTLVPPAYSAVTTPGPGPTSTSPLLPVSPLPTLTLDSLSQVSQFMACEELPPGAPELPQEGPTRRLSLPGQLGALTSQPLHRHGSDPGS

[21] = AUClast in Sprague-Dawley rat at 2 mg/kg, iv and po; assay type: ADME, organism-based; details: in vivo; summary of the method: as §1
Rattus norvegicus [22] = assay: Antidiabetic activity in Zucker diabetic fatty rat assessed as decrease in HbA1C level at 1 mg/kg, qd administered over 4 weeks measured on day 28 post last dose relative to vehicle-treated control; assay type: functional; design: scale not given: the % may be the effect or the level left; summary of the method: as §3
Mus musculus = assay: Antidiabetic activity in normoglycemic 129SVE mouse assessed as suppression of plasma glucose AUC at 1 to 10 mg/kg, po administered 30 mins prior to glucose challenge measured over 120 mins by OGTT relative to vehicle-treated control; assay type: functional
Macaca mulatta = species on record: Macaca mulatta; assay: Agonist activity at monkey GPR119 by HTRF cAMP assay relative to AR231453

Sequence of Cytochrome P450 2D6 (P10635 whole entry): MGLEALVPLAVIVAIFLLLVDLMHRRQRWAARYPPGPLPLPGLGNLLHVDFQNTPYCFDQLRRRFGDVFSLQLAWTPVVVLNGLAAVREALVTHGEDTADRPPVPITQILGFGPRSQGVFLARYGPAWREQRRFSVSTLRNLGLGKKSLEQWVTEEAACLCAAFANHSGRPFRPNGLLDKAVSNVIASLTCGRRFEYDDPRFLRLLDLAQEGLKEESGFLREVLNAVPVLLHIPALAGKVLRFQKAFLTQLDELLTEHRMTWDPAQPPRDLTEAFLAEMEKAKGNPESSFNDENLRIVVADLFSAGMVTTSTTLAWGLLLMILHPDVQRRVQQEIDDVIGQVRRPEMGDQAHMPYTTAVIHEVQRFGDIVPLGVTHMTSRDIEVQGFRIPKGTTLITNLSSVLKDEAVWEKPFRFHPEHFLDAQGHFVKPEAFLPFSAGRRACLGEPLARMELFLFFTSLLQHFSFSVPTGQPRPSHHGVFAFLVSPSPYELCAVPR

**Q.** For `C[C@@H](OC(=O)N1CCC(O[C@H]2CC[C@H](Oc3cnc(S(C)(=O)=O)cn3)CC2)CC1)C(F)(F)F`, which INH (Cytochrome P450 2D6) is on record?
**A.** > 50 µM

**Q.** What about the clearance [1] of the same molecule?
**A.** 6.67 mL/min/kg

**Q.** What about the Emax [2] of the same molecule?
**A.** 106%

**Q.** And the half-life [3]?
**A.** > 2 h

**Q.** And the concentration at 2 h [4]?
**A.** 820 ng/g

**Q.** What about the Activity (Rattus norvegicus [5]) of the same molecule?
**A.** Active

**Q.** And the half-life [6]?
**A.** > 1 h

**Q.** And the Activity (Rattus norvegicus [7])?
**A.** 58%

**Q.** And the Activity (Rattus norvegicus [8])?
**A.** 43%

**Q.** And the Emax [9]?
**A.** 130%

**Q.** And the Emax [10]?
**A.** 120%

**Q.** And the fraction unbound [11]?
**A.** 0.065

**Q.** What about the fraction unbound [12] of the same molecule?
**A.** 0.04

**Q.** What about the Cmax [13] of the same molecule?
**A.** 770 ng/mL

**Q.** And the Activity (Rattus norvegicus [14])?
**A.** Dose-dependent effect

**Q.** What about the Kp at 2 h [15] of the same molecule?
**A.** 0.98

**Q.** What about the Activity (Rattus norvegicus [16]) of the same molecule?
**A.** Dose-dependent effect

**Q.** What about the INH (Cytochrome P450 3A4) of the same molecule?
**A.** > 50 µM

**Q.** What about the Activity (Rattus norvegicus [17]) of the same molecule?
**A.** 1.85%

**Q.** And the bioavailability [18]?
**A.** 100%

**Q.** And the TDI [19]?
**A.** Not Active

**Q.** And the pIC50 [20]?
**A.** < 4.52

**Q.** What about the AUC(0-t) [21] of the same molecule?
**A.** 5210 ng·h/mL

**Q.** And the Activity (Rattus norvegicus [22])?
**A.** 1.63%

**Q.** What about the Activity (Mus musculus) of the same molecule?
**A.** 40%

**Q.** What about the Emax (Macaca mulatta) of the same molecule?
**A.** 73%
